Source: PubChem
This is a sample that favours compounds with a hit; in the whole collection about 3% have one here.
beta cell repl: inducers of beta-cell replication in MIN6 cells; 330,000 compounds, 0.29% hits; AID 2380; MIN6 cells proliferation, ATPlite luminescence, 48 h; cells starved in 0.2% serum; 100% = growth in 10% serum; proliferation, % at 10 µM;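 active = compounds whose signal lies at least 3.5 SD above the mean of all wells on their plate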
Apaf1 inhib: inhibitors of human Apaf-1 apoptosome. O14727. reconstituted apoptosome caspase-3 activity, DEVD-Rh110 fluorescence. inhibition, % at 20 µM. 330,000 compounds, 0.71% hits. AID 489030; active = inhibition of at least 40% at 20 µM
Target sequence (O14727 whole entry, looked up): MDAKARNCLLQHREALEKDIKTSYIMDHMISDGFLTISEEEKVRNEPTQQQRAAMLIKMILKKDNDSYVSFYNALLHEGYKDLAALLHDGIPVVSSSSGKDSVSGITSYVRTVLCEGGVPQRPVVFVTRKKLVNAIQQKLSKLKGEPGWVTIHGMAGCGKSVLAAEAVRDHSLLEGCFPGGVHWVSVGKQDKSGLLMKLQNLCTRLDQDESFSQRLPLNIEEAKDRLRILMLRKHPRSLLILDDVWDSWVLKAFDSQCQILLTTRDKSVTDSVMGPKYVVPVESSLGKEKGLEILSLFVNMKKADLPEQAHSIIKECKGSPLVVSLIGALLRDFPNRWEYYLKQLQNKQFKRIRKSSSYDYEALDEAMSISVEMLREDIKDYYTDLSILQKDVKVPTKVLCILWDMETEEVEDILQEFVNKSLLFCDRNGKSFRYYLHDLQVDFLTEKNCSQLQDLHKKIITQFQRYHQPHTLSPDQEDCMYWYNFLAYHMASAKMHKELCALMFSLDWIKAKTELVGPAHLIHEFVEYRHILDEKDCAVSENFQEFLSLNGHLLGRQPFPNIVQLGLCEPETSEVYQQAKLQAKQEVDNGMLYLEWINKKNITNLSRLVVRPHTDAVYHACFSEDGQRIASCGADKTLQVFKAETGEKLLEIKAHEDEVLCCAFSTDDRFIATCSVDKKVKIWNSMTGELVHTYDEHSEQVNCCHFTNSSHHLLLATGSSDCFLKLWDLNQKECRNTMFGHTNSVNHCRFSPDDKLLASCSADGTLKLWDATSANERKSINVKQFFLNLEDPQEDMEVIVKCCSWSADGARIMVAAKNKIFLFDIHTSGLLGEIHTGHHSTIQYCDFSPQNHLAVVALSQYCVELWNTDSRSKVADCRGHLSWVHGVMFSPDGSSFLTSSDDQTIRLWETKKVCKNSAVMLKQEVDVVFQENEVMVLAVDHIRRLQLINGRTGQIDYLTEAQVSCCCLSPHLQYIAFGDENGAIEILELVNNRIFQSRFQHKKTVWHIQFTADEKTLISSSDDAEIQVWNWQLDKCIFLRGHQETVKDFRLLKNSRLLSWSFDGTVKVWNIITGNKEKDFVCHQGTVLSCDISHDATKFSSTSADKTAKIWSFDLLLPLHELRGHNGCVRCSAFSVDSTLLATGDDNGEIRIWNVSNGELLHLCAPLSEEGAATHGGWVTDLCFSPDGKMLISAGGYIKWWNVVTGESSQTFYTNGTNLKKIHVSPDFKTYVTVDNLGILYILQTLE
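Material: reconstituted apoptosome with Apaf-1, cytochrome c, caspase-9, procaspase-3, dATP. Technique: Rh110 fluorescence intensity. Buffer or medium: pH 7.5 Hepes buffer with CHAPS, BSA, DTT. Times: 30 min plus 50 min, RT.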
MPTP inh: permeability transition pore inhibition | isolated mouse mitochondria, Ca2+ swelling absorbance, 30 min | inhibition, % at 10 µM | 360,000 compounds, 1.4% hits;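 active = inhibition of 50% or more, scaled per plate between neutral and stimulator controls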
Granule exo inh: blocks lytic granule exocytosis. AID 651702. 360,000 compounds, 0.66% hits. TALL-104 LAMP-1 surface exposure, flow cytometry; cells stimulated with thapsigargin and PMA. inhibition, % at 10 µM;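 active = inhibition above about 55%, limit read from the data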
UBC13 polyUb: inhibitors of human UBC13 polyubiquitin chain formation; P61088; TR-FRET; inhibition, % at 20 µM; 330,000 compounds, 0.47% hits; in the data active = inhibition above about 45%, passing the limit was not always enough
iPSC survival up: hiPSC single-cell survival enhancement; ATPlite luminescence; 100% = ROCK inhibitor wells, 0% = DMSO; survival enhancement, % at 20 µM; 360,000 compounds, 0.044% hits; in the data active = survival enhancement above about 18%;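 note: cells exposed to compounds for 16 hours before the ATP read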
MPTP counter: membrane potential counter-screen of mitochondrial pore inhibitors | isolated mitochondria, Rhodamine 123 fluorescence | 5,000 compounds, 78% hits | inhibition, % at 10 µM | shares compounds with MPTP inh; in the data active = inhibition above about 22%
MPTP abs DR: dose response confirmation of mitochondrial permeability transition pore inhibitors; shares compounds with MPTP inh; isolated mitochondria swelling, absorbance; IC50, µM; 780 compounds, 58% hits; AID 651561; in the data active = IC50 below about 20 µM
MPTP cs DR: MPTP inhibitor counter-screen activity, dose response; IC50, µM; isolated mitochondria counterscreen, fluorescence read-out; shares compounds with MPTP inh; 780 compounds, 49% hits; in the data active = IC50 below about 80 µM
Hits are given with their value; 0 = inactive; - = no result shown; + = active, no number.

SMILES	beta cell repl	Apaf1 inhib	MPTP inh	Granule exo inh	UBC13 polyUb	iPSC survival up	MPTP counter	others
CC(C)(C(=O)N1CCC1(C)C(=O)NS(=O)(=O)c1ccc(C#N)cc1)c1ccccc1 (stereo not drawn)	-	-	0	0	-	0	-
N#C/C(=C\c1cccc(Oc2ccc(C(F)(F)F)cc2[N+](=O)[O-])c1)c1nc2ccccc2[nH]1	0	0	155	0	0	0	105
CCN(CC)c1ccc2c(-c3ccc(S(=O)(=O)O)cc3S(=O)(=O)[O-])c3ccc(=[N+](CC)CC)cc-3oc2c1	0	0	64	0	0	0	0
Cc1ccc(C)c(S(=O)(=O)C(C#N)c2nc3ccccc3nc2N2CC(C)OC(C)C2)c1 (stereo not drawn)	0	0	78	0	0	0	76
O=C(Cc1ccc(S(=O)(=O)N2CCCCC2)s1)Nc1cccc2ccccc12	0	0	+	0	0	0	0	MPTP abs DR=0;MPTP cs DR=0
O=C(NCCC1=CCCCC1)c1cccc(S(=O)(=O)N2CCCCC2)c1	0	0	0	0	0	0	-
COc1ccc(CC(=O)Nc2ccc(S(=O)(=O)N3CCOCC3)cc2)cc1	0	0	0	0	0	0	-
COc1ccc(CN2C(=O)CS/C2=N/N=C/c2ccccc2)cc1	0	0	67	0	0	0	65
CSc1ccccc1NC(=O)Nc1ccc(Cl)cc1	0	0	92	0	0	0	75
Cn1nc(C(F)(F)F)c(-c2cccc(C(F)(F)F)c2)c1NC(=O)Nc1ccc(F)cc1	0	0	79	0	0	0	82
O=C(O)C(=Cc1ccccc1[N+](=O)[O-])c1ccc2c(c1)OCO2	-	-	0	0	-	0	-
COc1ccc(C2=CC(=O)CC(C)(C)C2)cc1OC	0	0	0	0	0	0	-
CC1CCCC(NC(=O)c2ccc3c(c2)NC(=O)CS3)C1C (stereo not drawn)	0	0	0	0	0	0	-
CCOc1ccc(NC(=O)CCCN2C(=O)C(c3ccccc3)Oc3cccnc32)cc1 (stereo not drawn)	0	0	0	0	0	0	-
O=C(Nc1ccc(N2CCOCC2)cc1)Nc1ccc2nc(-c3ccco3)c(-c3ccco3)nc2c1	0	0	0	0	0	0	-
CC(C)(C)c1ccc(C(=O)NNC(=O)CCc2ccccc2)cc1	0	0	0	0	0	0	-
NC(=O)N/N=C\c1cc(Br)ccc1O	0	0	0	0	0	0	-
COc1cc(/C=C(\C#N)c2nc3ccccc3[nH]2)cc(Br)c1OCc1ccccc1	0	0	64	0	0	0	73
Cc1nn(C(=O)CCCC(=O)NCc2ccccc2)c2ccccc12	0	0	0	0	0	0	-
Cc1nn(S(=O)(=O)c2ccc(Cl)cc2)c(C)c1Sc1ccc([N+](=O)[O-])cc1	-	-	61	0	-	0	41
Cc1ccc(S(=O)(=O)/N=C2/NC(=O)/C(=C/c3ccc(Br)o3)S2)cc1	0	0	53	0	0	0	68
O=C(N/N=C/c1cc(Br)ccc1O)Nc1ccccc1	0	0	99	0	0	0	65
CC(C)C[C@@H](CN1CCCC1CN1C(=S)NC[C@@H]1Cc1ccccc1)N1C[C@H](Cc2ccccc2)N(CCc2ccccc2)C1=S (stereo partly drawn)	-	-	0	0	-	0	-
Fc1ccc(NC(=S)Nc2ccc(Br)cc2)cc1	0	0	73	0	0	0	93
CCN(C(=O)CSc1nnc(C)c(=O)[nH]1)c1cccc2ccccc12	0	0	0	0	0	0	-
SMILES	beta cell repl	Apaf1 inhib	MPTP inh	Granule exo inh	UBC13 polyUb	iPSC survival up	MPTP counter	others
O=S(=O)(c1ccc2ccccc2c1)N1CCOCC1	0	0	0	0	0	0	-
Cc1cccc2cc(C#N)c(NCCNC(=O)c3ccccc3)nc12	-	-	0	0	-	0	-
CCC(C)Nc1nc(OC(C(F)(F)F)C(F)(F)F)nc(OC(C(F)(F)F)C(F)(F)F)n1 (stereo not drawn)	0	0	60.0	0	0	0	59.6
Cc1ccc2c(c1)N(C(=O)CCC(=O)NCCN1CCOCC1)CC(C)O2 (stereo not drawn)	0	0	0	0	0	0	-
CN(C)S(=O)(=O)c1cccc(NC(=S)N/N=C/c2cc(Br)ccc2O)c1	0	0	100	0	0	0	38
CC(C)(C)CC(C)(C)NCC(O)COc1c(F)cc(Br)cc1F (stereo not drawn)	0	0	102	0	0	0	0	MPTP abs DR=7.1;MPTP cs DR=57
OCC1CCN(Cc2cn(Cc3ccccc3)nc2-c2cc3ccccc3o2)CC1	0	0	52	0	0	0	0	MPTP abs DR=18;MPTP cs DR=0
CC(C)[C@H](NC(=O)OC(C)(C)C)c1nnc(SCC(=O)Nc2ccc(Br)cc2)o1	0	0	82	0	0	0	53
O=[N+]([O-])c1ccc(NS(=O)(=O)c2ccc(Cl)c(Cl)c2)cc1	-	-	85.8	0	-	0	102.4
COc1cccc(-c2nc(C(=O)NCCCN3CCOCC3)cc3c2[nH]c2ccccc23)c1	0	0	0	0	0	0	-
O=C(NC(=S)NN1CCCCC1c1cccnc1)c1ccc(Cl)cc1Cl (stereo not drawn)	0	0	52	0	0	0	65
COC(=O)c1c(C)oc2ccc(N(C(=O)c3ccncc3)S(=O)(=O)c3ccc(C)cc3)cc12	0	0	0	0	0	0	-
CCCn1cc(CN2CCC(n3nccc3NC(=O)c3ccccc3)CC2)c(C)n1	0	0	0	0	0	0	-
O=C(Nc1cc(Cl)ccc1-n1cncn1)c1cccc(S(=O)(=O)N2CCOCC2)c1	0	0	0	0	0	0	-
COc1ccc(C(=O)/C(C#N)=N/Nc2ccccc2[N+](=O)[O-])cc1	0	0	95	0	0	0	88
CCCN(CCC)CCCNC(=O)c1cn(-c2ccc(OC)cc2)c(=O)c2ccccc12	0	0	0	0	0	0	-
N=c1sccn1CC(=O)Nc1cccc(Oc2ccccc2)c1	0	0	92	0	0	0	0	MPTP abs DR=4.9;MPTP cs DR=0
CCOC(=O)c1sc(=S)n(C)c1NC(=O)c1ccc(C(C)(C)C)cc1	0	0	75	0	0	0	88
CC(NC(=O)c1cc(COc2ccc3ncccc3c2)on1)c1ccc(F)cc1 (stereo not drawn)	0	0	94	0	0	0	86
CCCCCn1c(N)c(-c2nc3ccccc3s2)c2c([N+](=O)[O-])nn(C)c(=O)c21	0	0	104	0	0	0	0	MPTP abs DR=0;MPTP cs DR=<2.5
O=C(O/C(=C/c1ccccc1)C(F)(F)F)c1ccccc1	-	-	0	0	-	0	-
CCCn1c(SCC(=O)Nc2nc3ccccc3s2)nc2c1c(=O)n(C)c(=O)n2C	0	0	84.8	0	0	0	0	MPTP abs DR=19.2;MPTP cs DR=14.5
CCOc1ccc(N=Cc2ccc([N+](=O)[O-])cc2)c(O)c1	-	-	0	0	-	0	-
Nc1c2c(nc3sc4c(c13)CCCC4)CCCCCC2	0	0	86.1	0	0	0	103.5
